Results published in ChEMBL document CHEMBL1153124, “5-Lipoxygenase-activating protein inhibitors. Part 2: 3-{5-((S)-1-Acetyl-2,3-dihydro-1H-indol-2-ylmethoxy)-3-tert-butylsulfanyl-1-[4-(5-methoxy-pyrimidin-2-yl)-benzyl]-1H-indol-2-yl}-2,2-dimethyl-propionic acid (AM679)--a potent FLAP inhibitor” (Bioorg Med Chem Lett, 2010).
Converted amounts (≈) assume the structure as drawn.

Columns and labels:
[1] = Plasma concentration in calcium ionophore A23187 treated rat bronchoalveolar lavage model at 3 mg/kg, po administered 16 hrs prior to calcium ionophore A23187 challenge; assay type: ADME, organism-based; design: dose 3 mg/kg, route oral
Procedure, shortened: (§1)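 Rat BAL model. 3 mg/kg given orally 16 h before ionophore challenge. LTB4 and CysLT inhibition measured in lavage fluid; average plasma levels measured at that time point.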

Rattus norvegicus [2] = assay: Reduction of LTB4 production in lung lavage fluid of po dosed calcium ionophore A23187 treated rat bronchoalveolar lavage model administered 4 hrs prior to calcium ionophore A23187 challenge; assay type: functional
Procedure, shortened: (§2)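 Rat BAL model. Oral dose-response study with dosing 4 h before ionophore challenge; ED50 for LTB4 and CysLT in lavage fluid.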

Rattus norvegicus [3] = assay: Reduction of CysLT production in lung lavage fluid of calcium ionophore A23187 treated rat bronchoalveolar lavage model at 10 mg/kg, po administered 4 hrs prior to calcium ionophore A23187 challenge; assay type: functional; design: scale not given: the % may be the effect or the level left
Procedure, shortened: (§3)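 Rat bronchoalveolar lavage model. Oral dose of 10 mg/kg as the sodium carboxylate salt, given 4 h before ionophore challenge. LTB4 and CysLT measured in lung lavage fluid; average plasma levels taken 3 h post dose.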

[4] = Cmax in rat at 10 mg/kg, po; assay type: ADME, organism-based; design: dose 10 mg/kg, route oral; settings: in vivo
Procedure, shortened: (§4)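 Rat, oral dosing at 10 mg/kg given as the sodium carboxylate salt. Read-outs: F, clearance, Cmax, AUC and half-life.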

[5] = Half life in rat at 10 mg/kg, po; assay type: ADME, organism-based; design: dose 10 mg/kg, route oral; settings: in vivo; procedure, shortened: as §4
Blood [6] = assay: Inhibition of LTB4 production in calcium ionophore treated A23187 human whole blood after 5 hrs; assay type: functional, tissue-based
Procedure, shortened: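 Human whole blood incubated with compound for an extended 5 h before ionophore challenge; LTB4 production measured. IC50 from n = 6, each n the average of two donors.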

Blood [7] = assay: Inhibition of LTB4 production in calcium ionophore treated A23187 human whole blood after 15 mins; assay type: functional, tissue-based; settings: 0.25 h
Blood [8] = assay: Reduction of LTB4 production in rat blood after 4 hrs; assay type: functional, tissue-based
Procedure, shortened: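 Rat blood incubated with compound for 4 h, then ionophore challenge; inhibition of LTB4 production measured; IC50.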

Blood [9] = assay: Reduction of LTB4 production in rat blood after 3 hrs; assay type: functional, tissue-based
Cytochrome P450 3A4 = Cytochrome P450 3A4 (Homo sapiens, UniProt P08684); assay: Induction of CYP3A4 activity; assay type: ADME
Chain of Cytochrome P450 3A4 (P08684 whole entry): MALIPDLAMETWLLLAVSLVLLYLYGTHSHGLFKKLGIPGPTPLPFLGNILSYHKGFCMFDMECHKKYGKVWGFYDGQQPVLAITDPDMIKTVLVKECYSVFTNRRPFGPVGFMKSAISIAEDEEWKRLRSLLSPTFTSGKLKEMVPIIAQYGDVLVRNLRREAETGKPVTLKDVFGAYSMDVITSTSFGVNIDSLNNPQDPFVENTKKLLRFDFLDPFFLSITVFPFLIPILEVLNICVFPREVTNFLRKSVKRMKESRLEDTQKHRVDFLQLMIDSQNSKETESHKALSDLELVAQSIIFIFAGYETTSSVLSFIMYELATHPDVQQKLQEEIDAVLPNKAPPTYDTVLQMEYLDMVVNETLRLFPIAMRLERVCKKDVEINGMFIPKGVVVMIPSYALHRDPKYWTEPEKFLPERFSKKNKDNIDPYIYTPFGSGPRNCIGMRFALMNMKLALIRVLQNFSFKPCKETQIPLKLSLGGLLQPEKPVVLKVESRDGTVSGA
Procedure, shortened: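 CYP3A4 induction assay measuring a compound's ability to raise CYP enzyme activity.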

[10] = molecular target: T1, Arachidonate 5-lipoxygenase-activating protein (Homo sapiens, UniProt P20292); assay: Binding affinity to FLAP in human PMN derived membrane; assay type: cell membranes
T1 sequence (P20292 whole entry): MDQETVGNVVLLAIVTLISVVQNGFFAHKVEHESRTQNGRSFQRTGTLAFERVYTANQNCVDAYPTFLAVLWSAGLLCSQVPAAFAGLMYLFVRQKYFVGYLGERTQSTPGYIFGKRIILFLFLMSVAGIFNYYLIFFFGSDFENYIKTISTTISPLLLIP
Procedure, shortened: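 FLAP binding measured in membranes derived from human polymorphonuclear leukocytes (PMN). IC50 values are the average of n ≥ 3.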

[11] = Bioavailability in rat at 10 mg/kg; assay type: ADME, organism-based; settings: in vivo; procedure, shortened: as §4
Cytochrome P450 2C9 = Cytochrome P450 2C9 (Homo sapiens, UniProt P11712); assay: Inhibition of CYP2C9; assay type: ADME
Chain of Cytochrome P450 2C9 (P11712 whole entry): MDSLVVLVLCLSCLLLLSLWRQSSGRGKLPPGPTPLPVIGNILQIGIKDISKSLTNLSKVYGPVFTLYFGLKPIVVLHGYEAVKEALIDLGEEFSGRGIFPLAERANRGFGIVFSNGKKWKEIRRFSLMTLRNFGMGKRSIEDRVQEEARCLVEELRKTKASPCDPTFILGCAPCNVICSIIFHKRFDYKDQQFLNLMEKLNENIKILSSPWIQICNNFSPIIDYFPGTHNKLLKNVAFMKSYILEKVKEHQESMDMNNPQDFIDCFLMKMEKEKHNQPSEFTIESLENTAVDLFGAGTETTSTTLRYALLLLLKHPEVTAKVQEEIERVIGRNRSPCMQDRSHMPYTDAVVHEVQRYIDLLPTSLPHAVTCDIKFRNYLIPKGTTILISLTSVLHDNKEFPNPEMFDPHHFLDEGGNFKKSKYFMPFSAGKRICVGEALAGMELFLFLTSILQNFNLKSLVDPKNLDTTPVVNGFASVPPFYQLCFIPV

Cytochrome P450 2D6 = Cytochrome P450 2D6 (Homo sapiens, UniProt P10635); assay: Inhibition of CYP2D6; assay type: ADME
Chain of Cytochrome P450 2D6 (P10635 whole entry): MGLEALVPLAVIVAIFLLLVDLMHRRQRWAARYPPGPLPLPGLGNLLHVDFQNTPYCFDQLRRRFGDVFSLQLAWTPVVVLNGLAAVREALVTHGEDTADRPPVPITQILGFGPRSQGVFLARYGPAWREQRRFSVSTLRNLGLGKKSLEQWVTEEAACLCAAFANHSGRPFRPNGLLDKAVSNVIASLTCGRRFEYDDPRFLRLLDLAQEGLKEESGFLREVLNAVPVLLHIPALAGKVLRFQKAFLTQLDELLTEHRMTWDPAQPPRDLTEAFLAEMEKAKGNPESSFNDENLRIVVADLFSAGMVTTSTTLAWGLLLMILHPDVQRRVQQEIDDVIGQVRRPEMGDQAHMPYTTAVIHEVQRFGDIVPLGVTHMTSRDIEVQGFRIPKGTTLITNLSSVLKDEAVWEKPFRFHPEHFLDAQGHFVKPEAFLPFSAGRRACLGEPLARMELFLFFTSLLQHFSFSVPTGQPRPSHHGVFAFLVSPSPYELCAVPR

[12] = Solubility in water; assay type: physicochemical
[13] = Clearance in rat at 10 mg/kg, po; assay type: ADME, organism-based; design: dose 10 mg/kg, route oral; settings: in vivo; procedure, shortened: as §4
Rattus norvegicus [14] = assay: Reduction of LTB4 production in lung lavage fluid of calcium ionophore A23187 treated rat bronchoalveolar lavage model at 3 mg/kg, po administered 16 hrs prior to calcium ionophore A23187 challenge; assay type: functional; design: scale not given: the % may be the effect or the level left; procedure, shortened: as §1
Rattus norvegicus [15] = assay: Reduction of LTB4 production in lung lavage fluid of calcium ionophore A23187 treated rat bronchoalveolar lavage model at 10 mg/kg, po administered 4 hrs prior to calcium ionophore A23187 challenge; assay type: functional; design: scale not given: the % may be the effect or the level left; procedure, shortened: as §3
[16] = Solubility in 0.9% saline; assay type: physicochemical
Rattus norvegicus [17] = assay: Reduction of CysLT production in lung lavage fluid of po dosed calcium ionophore A23187 treated rat bronchoalveolar lavage model administered 4 hrs prior to calcium ionophore A23187 challenge; assay type: functional; procedure, shortened: as §2
[18] = Plasma concentration in calcium ionophore A23187 treated rat bronchoalveolar lavage model at 10 mg/kg, po administered 4 hrs prior to calcium ionophore A23187 challenge measured 3 hrs after post dose; assay type: ADME, organism-based; design: dose 10 mg/kg, route oral; procedure, shortened: as §3
Rattus norvegicus [19] = assay: Reduction of CysLT production in lung lavage fluid of calcium ionophore A23187 treated rat bronchoalveolar lavage model at 3 mg/kg, po administered 16 hrs prior to calcium ionophore A23187 challenge; assay type: functional; design: scale not given: the % may be the effect or the level left; procedure, shortened: as §1
[20] = Inhibition of LTB4 production in calcium ionophore A23187 treated human leukocytes; assay type: functional, cell-based; settings: Leukocyte
Procedure, shortened: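 Human leukocytes challenged with calcium ionophore; LTB4 produced by the cells was measured. IC50 is the average of n ≥ 3.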

COc1cnc(-c2ccc(Cn3c(CC(C)(C)C(=O)O)c(SC(C)(C)C)c4cc(OC[C@@H]5Cc6ccccc6N5C(C)=O)ccc43)cc2)nc1
concentration at 16 h [1]: 4 nM
ED50 (Rattus norvegicus [2]): 0.8 mg/kg
Activity (Rattus norvegicus [3]): 87%
Cmax [4]: 1600 nM
half-life [5]: 408 min
IC50 (Blood [6]): 53 nM
IC50 (Blood [7]): 154 nM
IC50 (Blood [8]): 9 nM
IC50 (Blood [9]): 125 nM
Activity (Cytochrome P450 3A4): Not Active
IC50 [10]: 2.2 nM
bioavailability [11]: 29%
IC50 (Cytochrome P450 2C9): 3.7 µM
INH (Cytochrome P450 2D6): > 30 µM
solubility [12]: 10000 µg/mL (≈ 14.4 mM)
CL/F [13]: 11 mL/min/kg
Activity (Rattus norvegicus [14]): 77%
Activity (Rattus norvegicus [15]): 98%
solubility [16]: 30 µg/mL (≈ 0.0433 mM)
ED50 (Rattus norvegicus [17]): 1.4 mg/kg
concentration at 3 h [18]: 605 nM
Activity (Rattus norvegicus [19]): 45%
IC50 [20]: 0.6 nM
